Tests used:
[1] = biological target: T1, Human recombinant catalytic domain of PERK (Homo sapiens, UniProt Q9NZJ5); conditions: published PERK inhibitor; cited from earlier work
T1 sequence (Q9NZJ5 536-1116): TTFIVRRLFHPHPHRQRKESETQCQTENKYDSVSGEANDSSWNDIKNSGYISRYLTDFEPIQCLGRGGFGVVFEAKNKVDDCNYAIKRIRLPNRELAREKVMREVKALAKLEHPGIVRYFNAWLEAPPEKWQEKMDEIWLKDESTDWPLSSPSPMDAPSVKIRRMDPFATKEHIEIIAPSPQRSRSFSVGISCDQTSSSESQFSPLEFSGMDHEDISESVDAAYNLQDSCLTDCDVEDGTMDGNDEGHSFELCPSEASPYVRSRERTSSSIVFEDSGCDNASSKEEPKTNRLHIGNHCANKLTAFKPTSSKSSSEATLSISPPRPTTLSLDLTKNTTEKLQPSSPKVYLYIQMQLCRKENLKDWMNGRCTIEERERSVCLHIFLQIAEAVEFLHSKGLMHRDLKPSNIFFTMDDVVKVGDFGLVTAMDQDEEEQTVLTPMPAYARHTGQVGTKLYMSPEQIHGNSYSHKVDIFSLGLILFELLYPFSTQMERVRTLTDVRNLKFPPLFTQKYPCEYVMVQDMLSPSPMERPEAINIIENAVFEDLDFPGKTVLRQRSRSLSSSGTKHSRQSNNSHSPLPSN

PERK = assay: Thapsigargin-induced eIF2α phosphorylation in MEFs; format: cell-based, mouse; conditions: wild-type MEFs, pretreated at 50 µM for 1 or 24 h, then thapsigargin 500 nM 1 h
In short: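 Wild-type mouse embryonic fibroblasts were grown in high-glucose DMEM with 4 mM L-glutamine, 10% FBS, penicillin/streptomycin and β-mercaptoethanol. Cells were pretreated with test compound at 50 µM for 1 or 24 h, then with 500 nM thapsigargin for 1 h; PERK⁻/⁻ MEFs served as control.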

[2] = biological target: T1, Human recombinant catalytic domain of PERK; assay: Radiometric PERK kinase assay; format: biochemical; conditions: method of replots
In short: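 Radiometric filter assay using GST-tagged human PERK catalytic domain (aa 536–1116) at 8 nM and full-length Flag-tagged eIF2α. Buffer was 20 mM HEPES pH 7.2, 10 mM MgCl₂, 150 mM NaCl, 0.01% Tween 20, with [γ-³³P]ATP, at room temperature. Initial velocity versus ATP was measured at fixed 10 µM eIF2α across several test compound concentrations. Reactions were stopped with 75 mM phosphoric acid, filter-captured, washed and scintillation-counted; no-PERK background; analysed by replots.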

Row | Structure (SMILES) | mechanism of action on PERK [1] | stress-dependent eIF2α phosphorylation (PERK) | mechanism of inhibition with respect to ATP ([2]; ATP variable, fixed eIF2α) | mechanism of inhibition with respect to eIF2α ([2]; eIF2α variable, fixed ATP)
1 | Cn1cc(-c2ccc3c(c2)CCN3C(=O)Cc2cccc(C(F)(F)F)c2)c2c(N)ncnc21 [GSK2606414, 7-Methyl-5-(1-{[3-(trifluoromethyl)phenyl]acetyl}-2,3-di-hydro-1H–indol-5-yl)-7H–p yrrolo[2,3-d]pyrimidin-4-amine] | ATP competitive |  |  | 
2 | O=c1ccc2nccc3c4ccccc4n1c23 [LDN-0022506, canthin-6-one] |  | inhibited | noncompetitive | noncom-petitive

Reference: publication PMC4570879 (Journal of biomolecular screening, 2014)
